Results on six molecules are retold here after paper PMC7540414 (The Prostate, 2020).

Test [1] concerns patient 1 tumor CR cells. The experiment in a line: Drug sensitivity assay. The note with it: for Sensitivity of tumor-derived CR cells compared with benign CR cells: patient 1, IC50 comparison, 72 hour, P < .05 where significant. Type of test: cell-based, Human. A digest of the protocol:
(§1)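 Tumor CR cells came from radical prostatectomy tissue (>70% tumor) by protease dissociation and the conditional reprogramming method, alongside matched benign CR cells. 3000 cells per well were seeded in conditioned medium, in triplicate. After 24 h, medium containing test compound was added. […] Values are mean ± SD of three separate experiments in triplicate.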

Test [2] deals with metastatic CRPC. The note with it: phase I trials; cited from earlier work.
For test [3], the system named is patient 2 tumor CR cells. The experiment in a line: Drug sensitivity assay. The note with it: for Sensitivity of tumor-derived CR cells compared with normal CR cells: patient 2, IC50 comparison, 72 hour, P < .01 where significant. The class given is cell-based, Human. A digest of the protocol:
as §1

Test [4] concerns tumor CR cells. The class given is cell-based, Human. The note with it: shared by patients 1 and 2; FDR 0.05; FC 1.5. A digest of the protocol: (§2)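 Tumor and normal CR cells from each patient were grown in conditioned medium and given test compound (28 nM for patient 1, 6.5 nM for patient 2) or DMSO, then profiled by RNA-seq. Treated-vs-DMSO DEGs were called at FDR < 0.05 and FC 1.5. Induced and inhibited gene sets were compared across both patients' cells by Venn diagram (Venny).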

Test [5] deals with metastatic CRPC. The note with it: phase II trial, CFZ in combination with other drugs; cited from earlier work.
The subject of test [6] is normal CR cells. Type of test: cell-based, Human. The note with it: shared by patients 1 and 2; FDR 0.05; FC 1.5. The method, boiled down: as §2

Structures are written as SMILES.

As for `CC(C)C[C@H](NC(=O)[C@H](Cc1ccccc1)NC(=O)c1cnccn1)B(O)O` [BTZ, bortezomib], the “Sensitivity of tumor-derived CR cells compared with benign CR cells” value (shortened to “Sensitivity … compared with benign CR cells”) in test [1] is “more sensitive”. In test [2], the “patients showing stable PSA” value is listed as 25% and the “patients with more than 50% decline in PSA” value is listed as 4%. The “Sensitivity of tumor-derived CR cells compared with normal CR cells” value (shortened to “Sensitivity … compared with normal CR cells”) in test [3] is given as “significant responses”.
On to `CC(C)C[C@H](NC(=O)[C@H](CCc1ccccc1)NC(=O)CN1CCOCC1)C(=O)N[C@@H](Cc1ccccc1)C(=O)N[C@@H](CC(C)C)C(=O)[C@@]1(C)CO1` [CFZ, carfilzomib], for which the IC50 in test [1] (Homo sapiens, 72 h) came to 28 nM; in test [3] (Homo sapiens, 72 h), 6.5 nM. Further, in test [1], the “Sensitivity … compared with benign CR cells” value is reported as “more sensitive”. Further, the “common genes exclusively induced in the tumor CR cells” value in test [4] came out at 23. Also, the “genes inhibited that were shared in the tumor CR cells” value in test [4] stood at 45. Besides, the “patients with a decline in PSA” value in test [5] is reported as 3.5%. For the same molecule, the “Sensitivity … compared with normal CR cells” value in test [3] is “significant responses”. Besides, in test [6], the “shared genes inhibited in the normal CR cells” value is listed as 56.
For the molecule `N[C@@H](CCC(=O)N[C@@H](CS)C(=O)NCC(=O)O)C(=O)O` [GSH, glutathione], the “Sensitivity … compared with benign CR cells” value in test [1] was “No significant differential responses”. Further, in test [3], the “Sensitivity … compared with normal CR cells” value is “No significant differential responses”.
Turning to `S=C=NCCc1ccccc1` [PTC, phenethyl isothiocyanate], the “Sensitivity … compared with normal CR cells” value in test [3] was “no differences in sensitivity”.
As for `Nc1nccc(-c2c(-c3ccc(F)cc3)ncn2C2CCNCC2)n1` [SB220025], the “Sensitivity … compared with benign CR cells” value in test [1] is on record as “No significant differential responses”. The “Sensitivity … compared with normal CR cells” value in test [3] is reported as “No significant differential responses”.
Take `C[S+]([O-])CCCCN=C=S` (stereo not shown) [SFN, sulforaphane]: the “Sensitivity … compared with benign CR cells” value in test [1] was “more sensitive”. For the same molecule, the “Sensitivity … compared with normal CR cells” value in test [3] was “no differences in sensitivity”.
